Compound activity from PubChem.
In the library only some 1.7% were active in any assay of this set; here they are far more common.
HCV core dimer: blocks dimerization of HCV core protein | TR-FRET GST/Flag-core106 dimerization, 1536-well | 300,000 compounds, 0.33% hits | AID 1899 | inhibition, % at 5 µM;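 active = inhibition above the mean of all tested compounds plus 3 SD, set per screening campaign, cut at about 45% in these data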
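Test system: GST/Flag-tagged HCV core106 proteins; Medium: KF-containing HEPES buffer, pH 7.45, DTT, CHAPS, BSA; Times: compound-protein-antibody incubation 4 h at 22.5 °C; Detection: TR-FRET 671 and 617 nm emission; Benchmarks: wells lacking GST-core106 and wells with excess unlabelled core106.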
PP1 inh: PP1-alpha (human) inhibition in PP5 counter-screen; AID 2235; P62136; inhibition, % at 6.7 µM; purified PP1alpha, OMFP fluorescence; 320,000 compounds, 0.9% hits;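 active = inhibition above the mean inhibition of all tested compounds plus 3 SD, computed separately for each screening campaign, cut at about 15% in these data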
Target sequence (P62136 whole entry, looked up): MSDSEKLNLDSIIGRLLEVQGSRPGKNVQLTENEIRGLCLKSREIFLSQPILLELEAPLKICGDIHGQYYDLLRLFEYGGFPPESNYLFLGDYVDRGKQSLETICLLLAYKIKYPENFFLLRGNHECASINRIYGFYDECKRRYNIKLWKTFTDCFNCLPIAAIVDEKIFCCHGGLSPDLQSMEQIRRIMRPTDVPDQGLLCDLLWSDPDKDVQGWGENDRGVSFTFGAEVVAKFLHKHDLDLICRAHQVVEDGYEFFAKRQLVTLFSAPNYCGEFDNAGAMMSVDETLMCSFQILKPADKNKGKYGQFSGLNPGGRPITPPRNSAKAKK
PP5 primary: blocks human protein phosphatase 5 activity; purified PP5c, OMFP substrate fluorescence; P53041; inhibition, % at 6.7 µM; 320,000 compounds, 0.18% hits;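 active = inhibition above the campaign's mean inhibition across all tested compounds plus 3 SD, cut at about 9.5% in these data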;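 also: 0% = DMSO only and 100% = 100 µM cantharidin control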
EBNA-1 inhibitor: blocks EBNA-1 binding to DNA. EBNA-1 DNA binding, fluorescence polarization. inhibition, % at 14.8 µM. 300,000 compounds, 0.34% hits. AID 1950; in the data active = inhibition above about 28%
ZTA DNA inh: blocks Epstein-Barr virus ZTA, an EBNA-1 counter-screen; P03206; ZTA-DNA binding, fluorescence polarization; inhibition, % at 11 µM; 320,000 compounds, 0.15% hits; AID 2234; in the data active = inhibition above about 33%
Target sequence (P03206 whole entry, looked up): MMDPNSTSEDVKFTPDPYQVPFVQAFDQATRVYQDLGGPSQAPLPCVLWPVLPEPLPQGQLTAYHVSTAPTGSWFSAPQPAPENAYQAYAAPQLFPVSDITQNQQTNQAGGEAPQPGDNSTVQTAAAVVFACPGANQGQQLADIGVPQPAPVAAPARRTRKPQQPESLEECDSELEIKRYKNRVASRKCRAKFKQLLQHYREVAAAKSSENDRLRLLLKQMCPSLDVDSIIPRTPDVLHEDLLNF
PP5 inh confirm: PP5 (human) inhibition, confirmation; Purified PP5, fluorogenic phosphatase substrate, fluorescence; shares compounds with PP5 primary; AID 2331; 460 compounds, 22% hits; inhibition, % at 6.7 µM; in the data active = inhibition above about 9.5%
PP1 counter 3x: inhibits human PP1 phosphatase in PP5 counter-screen. PP1 enzyme, fluorescent phosphatase substrate. inhibition, % at 6.7 µM. 460 compounds, 4% hits. shares compounds with PP5 primary; in the data active = inhibition above about 16%
ZTA inh confirm: EBV ZTA DNA binding inhibition, confirmation; shares compounds with ZTA DNA inh; Zta-ZRE DNA binding, fluorescence polarization; inhibition, % at 11.1 µM; 320 compounds, 30% hits; AID 2361;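 active = mean inhibition across triplicate runs above the hit threshold derived for the original primary screen, cut at about 33% in these data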;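 also: 0% = Zta with DMSO and 100% = wells lacking Zta protein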
EBNA1 counter: EBNA-1 DNA binding inhibition, counter-screen for ZTA; shares compounds with ZTA DNA inh; fluorescence polarization; inhibition, % at 14.8 µM; 320 tested, under 10 active; call rule not given here
Numbers without * were called inactive; x = no result given.

SMILES	HCV core dimer	PP1 inh	PP5 primary	EBNA-1 inhibitor	ZTA DNA inh	ZTA inh confirm	EBNA1 counter	others
O=C(COC(=O)CNC(=O)c1ccccc1F)Nc1nnc(-c2ccccc2)o1	2	-3	0	-6	5	x	x
CCN(CC)S(=O)(=O)c1cc(C(=O)Nc2nncs2)c(Cl)cc1Cl	-8	4	11*	9	3	x	x	PP5 inh confirm=-2;PP1 counter 3x=-1
CN(C)c1ccc(N/C=C/C(=O)c2ccccc2)cc1	-14	3	5	10	64*	13	11
Nc1ccc(-c2nc3ccc([N+](=O)[O-])cc3[nH]2)cc1	-9	-1	12*	6	7	x	x	PP5 inh confirm=-5;PP1 counter 3x=-4
Cc1ccc(S(=O)(=O)N2CCN(Cc3cccc(F)c3)CC2)cc1	1	-3	4	3	-9	x	x
COc1ccc([N+](=O)[O-])cc1NC(=O)c1ccc(N(Cc2ccccc2Cl)S(C)(=O)=O)cc1	10	0	1	9	1	x	x
CCCCCOc1ccc(/C(C)=N/NC2=NCCN2)cc1	5	1	1	1	-12	x	x
O=C(NCCc1ccccc1)C(NS(=O)(=O)c1cccc2nsnc12)c1ccccc1 (stereo not given)	12	-1	-1	11	0	x	x
C#CCOCCOCCOCCNc1nc(N2CCN(C(=O)[C@H]([C@@H](C)CC)n3cc([C@@H](N)Cc4ccc(O)cc4)nn3)CC2)nc(N2CCN(C(=O)[C@H](Cc3cc4ccccc4[nH]3)n3cc([C@@H](N)C(C)CC)nn3)CC2)n1 (stereo not given in full)	1	11	3	3	-11	x	x
CCOC(=O)c1ccc(NC(=O)CCc2nc(-c3ccc(C)cc3)no2)cc1	1	3	7	8	35*	-4	-7
O=C(COC(=O)CCC(=O)c1cccs1)Nc1cc(S(=O)(=O)N2CCOCC2)ccc1Cl	5	1	-1	6	6	x	x
O=c1[nH]c(/C=C\c2cccc(Cl)c2)nc(O)c1[N+](=O)[O-]	5	3	1	3	40*	38*	4
CCC(C)Sc1ccc([C@@H]2[C@@H]3C(=O)N(C)C(=O)[C@@H]3[C@]3(C(=O)OC)CCCCN23)cc1 (stereo not given in full)	-4	-1	7	10	-20	x	x
CC1(C)CC(=O)C=C(c2ccc(-c3ccccc3)cc2)C1	x	-4	1	x	48*	30	9
Cc1cccc(OC(C)C(=O)N/N=C\c2ccncc2)c1 (stereo not given)	-4	0	3	-8	8	x	x
COc1cc(CNCC(C)C)cc(Br)c1OCC(=O)Nc1ccccc1	-2	2	1	-1	16	x	x
O=C(O)Cc1ccc2c(c1)N(S(=O)(=O)c1cccs1)CC(C(=O)O)O2 (stereo not given)	1	1	-1	12	-5	x	x
CCCN1CNC(=S)N(c2ccccc2OCC)C1	-6	-1	3	-5	1	x	x
COc1ccc(Cc2c(C)nc(N)nc2Cl)cc1	2	1	0	-7	17	x	x
CC1CCCC(NC(=O)C2COc3ccccc3O2)C1C (stereo not given)	x	8	-1	x	1	x	x
Oc1ccc(N=Cc2ccc(-c3cccs3)s2)cc1	-15	3	11*	-1	46*	47*	1	PP5 inh confirm=0;PP1 counter 3x=-2
Cc1cccc(C)c1NC(=S)NCCc1ccccn1	0	0	-1	14	34*	1	8
COc1cc(O)c2c(c1)OC(c1ccc(O)cc1)CC2=O (stereo not given)	3	-4	3	-5	34*	16	-8
C=CCn1c(NS(=O)(=O)c2ccccc2)c(S(=O)(=O)c2ccc(C)cc2)c2nc3ccccc3nc21	19	30*	13*	15	56*	20	8
C#CCOc1c(/C=C\c2nc(O)c([N+](=O)[O-])c(=O)[nH]2)cc(Br)cc1OC	33	2	-1	-4	50*	27	-14
SMILES	HCV core dimer	PP1 inh	PP5 primary	EBNA-1 inhibitor	ZTA DNA inh	ZTA inh confirm	EBNA1 counter	others
COc1cccc2c1C(=O)c1c(O)c3c(c(O)c1C2=O)C[C@@](O)(C(=O)CO)C[C@@H]3O[C@H]1C[C@H](N)[C@@H](O)[C@H](C)O1	-23	-2	0	20	72*	106*	12
CC1C/C(=C/c2ccncc2)C(=O)/C(=C/c2ccncc2)C1 (stereo not given)	7	5	-3	-5	43*	48*	3
OCCC1CN(CC2CC2)CCN1Cc1ccc(F)c(F)c1 (stereo not given)	-2	-1	-2	9	-1	x	x
COc1ccc(CNC(=O)c2ccccc2NC(=O)C2=CSCCO2)c(OC)c1	5	-2	3	8	19	x	x
COc1ccc(OC)c(N)c1	-10	2	3	20	37*	-13	-9
C#CCOCCOCCOCCNc1nc(N2CCN(C(=O)C([C@@H](C)CC)n3cc(C(N)CC(C)C)nn3)CC2)nc(N2CCN(C(=O)[C@H](CCC(=O)O)n3cc(C(N)[C@H](C)CC)nn3)CC2)n1 (stereo not given in full)	-13	0	-1	16	58*	12	-1
CC(C)(C)[C@@H]1C=C(C(N)=O)O[C@H](OCCCCO)C1	-10	-2	0	1	-1	x	x
O=C(Nc1ccc(C(F)(F)F)cc1)C1CC(=O)N(c2ccc3c(c2)OCCO3)C1 (stereo not given)	1	0	7	-4	65*	0	-6
CC(C)(C)C1=CC(O)(c2ccccc2)C=C(C(C)(C)C)C1=O	1	5	7	5	-2	x	x
O=C(Nc1ccc(N2CCCC2)cc1)C(Cl)c1ccccc1 (stereo not given)	-3	-2	-3	27	49*	70*	36*
CC(C)(C)NC(=O)CSc1nnc(NC(=O)c2ccccc2Cl)s1	0	0	0	-1	0	x	x
COC(=O)c1sc(N)c(C(=O)OC)c1COC(=O)[C@@H](NS(=O)(=O)c1cccc(Cl)c1)C(C)C	0	2	3	0	1	x	x
CCc1nnc(NC(=O)[C@@H](NC(=O)c2cc(OC)cc(OC)c2)C(C)C)s1	4	2	2	8	117*	7	1
CCOC(=O)C1CCCCN1Cc1ccc(OC)c(OC)c1 (stereo not given)	7	-3	0	4	34*	-5	-8
COc1ccc(NC(=O)CSc2nc3sc4c(c3c(=O)n2-c2ccc(OC)cc2)CCN(C)C4)cc1	-28	14	-1	7	34*	2	-2
COc1cc(/C=C/c2[nH]c(=O)[nH]c(=O)c2[N+](=O)[O-])cc([N+](=O)[O-])c1O	-2	3	-1	-2	36*	55*	-8
O=C(O)c1ccc(S(=O)(=O)/N=C2\C=C(Nc3ccccc3F)C(=O)c3ccccc32)cc1	15	6	9.6*	2	62*	69*	11	PP5 inh confirm=42*;PP1 counter 3x=12
COc1ccc(N2CCN(S(=O)(=O)c3ccc(OC)cc3)CC2)cc1	-2	0	1	21	99*	7	13
Cc1cccc(NC(=O)CCNS(=O)(=O)c2ccc3[nH]c(=O)oc3c2)c1	-11	-2	1	-5	198*	-16	-5
